From PubChem BioAssay come the findings set out here.

Assay [1] can be described thus: inhibitors of TNFa-induced NFkB p65 translocation, primary screen, imaging, HUVEC, MLSMR starter and 10KST1 sets (AID 438;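 active = inhibition above 20% together with a positive visual image hit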;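 also: compound added about 3h40 before a 20 min TNFalpha stimulation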;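 as to inhibition: signal is the nuclear over cytoplasmic p65 intensity ratio per well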). The conditions noted are these: HUVEC TNFa-induced p65 nuclear translocation; cell count: measured here: nuclei count (cytotoxicity indicator), at 2.08 µM; inhibition: at 2 µM, stronger effect = higher value, 0% TNFa-plus-vehicle, 100% no-TNFa wells.
The nature of assay [2]: inhibitors of mutant huntingtin aggregation, primary screen, imaging, exon1htt(103Q)mCFP cells, high-content imaging (AID 483;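 active = visual image review flags a hit and inhibition of aggregation exceeds 20%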;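 also: compound exposure lasted 3 days before fixation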;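 as to nuclei count: percent of the per-plate median nuclei count of sample wells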). The conditions noted are these: exon1htt(103Q)mCFP cell line, aggregate imaging, at 2 µM; inhibition of aggregation: stronger effect = higher value; nuclei count: measured here: cell count, toxicity.
The nature of assay [3]: inhibitors of E-selectin induction by TNFa, primary screen, imaging, HUVEC, immunofluorescence, MLSMR starter and 10KST1 sets (AID 487;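 active = visually confirmed hit in the image check and inhibition above 20%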;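 as to inhibition: signal is fraction of cell area covered by stained E-selectin grains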;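 as to nuclei count: 100% = median nuclei count of all wells on the same plate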). The conditions noted are these: HUVEC TNFalpha-induced E-selectin immunofluorescence imaging, at 2 µM; inhibition: stronger effect = higher value; nuclei count: measured here: cell number, toxicity.
For assay [4], the target named is Voltage-gated potassium channel subunit beta-2 (Rattus norvegicus) (UniProt P62483). As to the kind of experiment: KvBeta enzyme negative modulators, primary screen, biochemical, NADPH fluorescence (AID 622;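 active = fluorescence slope higher than the sample average by over 3 SD, cut at about -0.22 in these data, passing the limit was not always enough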;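 also: slope of raw intensity against log time taken from 70 to 1610 s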). The following applies: recombinant KvBeta, 4-cyanobenzaldehyde reduction, at 10 µM, stronger effect = higher value.
Voltage-gated potassium channel subunit beta-2 (Rattus norvegicus), sequence (P62483 whole entry, looked up): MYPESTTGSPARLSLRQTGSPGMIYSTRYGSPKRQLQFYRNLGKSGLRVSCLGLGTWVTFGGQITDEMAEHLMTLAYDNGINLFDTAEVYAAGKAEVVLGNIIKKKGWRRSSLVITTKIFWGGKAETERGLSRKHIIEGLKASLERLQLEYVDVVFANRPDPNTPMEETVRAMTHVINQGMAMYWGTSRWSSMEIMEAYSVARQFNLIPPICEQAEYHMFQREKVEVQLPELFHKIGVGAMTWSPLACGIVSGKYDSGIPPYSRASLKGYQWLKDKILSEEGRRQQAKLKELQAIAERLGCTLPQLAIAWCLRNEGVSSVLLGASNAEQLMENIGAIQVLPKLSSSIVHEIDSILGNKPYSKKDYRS
For assay [5] the target is unchanged. As to the kind of experiment: KvBeta positive modulators, primary screen, biochemical, NADPH fluorescence (AID 623;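 active = NADPH fluorescence slope more negative than the mean of all samples by about 3 SD, 99.7% confidence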;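 also: fluorescence intensity change per second fitted from 20 to 320 s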). The conditions noted are these: Recombinant KvBeta, NADPH fluorescence decrease slope, 10 min; at 10 µM; stronger effect = lower value.
Assay [6] addresses Muscarinic acetylcholine receptor M4 (Homo sapiens) (UniProt P08173). The experiment in a line: compounds altering M4/GIRK thallium flux, either direction, primary screen, M4 allosteric agonist project, cell-based, HEK293 M4/GIRK, BTC-AM (AID 625).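 Also: thallium influx through GIRK channels coupled to M4 in HEK293 cells with BTC-AM dye.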 The conditions noted are these: at 10 µM, actives lie on both sides. The method in brief:
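System: HEK293 cells with M4 receptor and GIRK channels | Incubation: Cells overnight at 37 °C, BTC-AM loading 1 h, reads 2 min total | Technique: Kinetic BTC-AM fluorescence sampled at 1 Hz, 10 s pre-addition baseline | Measure: Post-addition slope, 15–24 s, of baseline-normalized fluorescence | Control set: Carbachol positive, DMSO negative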

A short description of assay [7]: inhibitors of Sendai virus-induced IRF3 signaling, primary screen, TLR/RLR signaling modifier project, cell-based, Sendai virus stimulus, luciferase, 10K MLSCN set (AID 602276;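 active = inhibition at or above 50% at 10 µM; inactive = inhibition below 50%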;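 also: firefly luciferase from ISG56 promoter only with Renilla not read in this screen; 0% = Sendai virus plus DMSO and 100% = medium plus DMSO without virus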). The following applies: HEK293 RL24 IRF3 luciferase reporter, at 10 µM, stronger effect = higher value.
Assay [8] is described as follows: inhibitors of poly I:C-induced TLR3 signaling, primary screen, cell-based, poly I:C stimulus, luciferase, 10K MLSCN set (AID 602277;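 active = inhibition of the reporter signal at or above 50%; inactive = inhibition below 50%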). The conditions noted are these: HEK293-TLR3 RL24 IRF3 luciferase reporter, at 10 µM, stronger effect = higher value.

Calls of active or inactive are those of the source.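 The calls were made as follows, unless noted: active = fluorescence slope after compound addition differing from the mean of all tested samples at 99.7% confidence, mostly higher but some lower; inactive = the rest.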

Muscarinic acetylcholine receptor M4 (Homo sapiens), sequence (P08173 whole entry, looked up): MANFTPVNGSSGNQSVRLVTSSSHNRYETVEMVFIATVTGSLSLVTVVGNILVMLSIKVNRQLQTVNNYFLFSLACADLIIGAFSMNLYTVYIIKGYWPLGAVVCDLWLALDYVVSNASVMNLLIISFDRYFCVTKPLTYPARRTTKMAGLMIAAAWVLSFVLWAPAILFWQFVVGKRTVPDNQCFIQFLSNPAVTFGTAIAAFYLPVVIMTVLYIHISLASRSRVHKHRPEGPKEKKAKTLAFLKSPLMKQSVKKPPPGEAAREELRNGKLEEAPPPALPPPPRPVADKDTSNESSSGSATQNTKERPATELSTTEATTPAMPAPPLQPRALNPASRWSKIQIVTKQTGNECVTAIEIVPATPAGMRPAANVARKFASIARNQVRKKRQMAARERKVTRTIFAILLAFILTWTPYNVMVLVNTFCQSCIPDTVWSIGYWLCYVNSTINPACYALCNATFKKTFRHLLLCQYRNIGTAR

In the case of `CC1CN(c2c3c(nc4ncnn24)CCCC3)CC(C)O1` (stereo not drawn), the cell count in assay [1] stood at 752. Besides, the inhibition in assay [1] was 0% (inactive); in assay [3], -31.5% (inactive); in assay [7], 14.7% (inactive); in assay [8], 21.5% (inactive). The inhibition of aggregation in assay [2] was -14.4% (inactive). Further, the nuclei count worked out at 99.9% in assay [2] and 106% in assay [3]. In addition, the values for the fluorescence slope in assay [4] and in assay [6] were -0.481 (inactive) and 0.00504 (inactive), respectively. The NADPH fluorescence slope in assay [5] was 3.1e-05 (inactive).

Turning to `COc1ccc(N2CCN(C(=O)CSc3ncnc4c3cnn4-c3ccccc3C)CC2)cc1`, the cell count in assay [1] came to 543. Also, the inhibition in assay [1] is 2.1% (inactive); in assay [3], -60.3% (inactive); in assay [7] it was 10.5% (inactive); in assay [8], 15.1% (inactive). Moreover, the inhibition of aggregation in assay [2] is -6.1% (inactive). In addition, the nuclei count came out at 120% in assay [2] and 159% in assay [3]. The fluorescence slope was -0.506 (inactive) in assay [4] and 0.0046 (inactive) in assay [6]. Moreover, the NADPH fluorescence slope in assay [5] is -3.3e-06 (inactive).

Consider `CS(=O)(=O)Nc1ccc(C(=O)NCCc2ccccc2)cc1`, for which, in assay [1], the cell count worked out at 342. In addition, the inhibition was -2% (inactive) in assay [1], -69% (inactive) in assay [3], -13.2% (inactive) in assay [7] and -40.3% (inactive) in assay [8]. Further, in assay [2], the inhibition of aggregation is -9.2% (inactive). Moreover, the results for the nuclei count in assay [2] and in assay [3] were 108% and 125%, respectively. Also, the fluorescence slope is -0.535 (inactive) in assay [4] and 0.00454 (inactive) in assay [6]. For the same compound, the NADPH fluorescence slope in assay [5] was -1.7e-06 (inactive).

Take `Cc1cc(NC(=O)Cn2cnc3c(cnn3C(C)(C)C)c2=O)no1`: the cell count in assay [1] was 645. Further, the inhibition is 1.1% (inactive) in assay [1], 7% (inactive) in assay [3], -18.6% (inactive) in assay [7] and -0.822% (inactive) in assay [8]. Besides, the inhibition of aggregation in assay [2] was -5.1% (inactive). The nuclei count in assay [2] came out at 113%; in assay [3] it was 102%. Moreover, the fluorescence slope in assay [4] is -0.573 (inactive); in assay [6], 0.00541 (inactive). Also, the NADPH fluorescence slope in assay [5] is -3.1e-05 (inactive).

Regarding `COc1ccc(C(=O)CSc2nnc(CNc3ccc(C)cc3C)o2)cc1`, the cell count in assay [1] was found to be 606. Moreover, the inhibition in assay [1] was -4.1% (inactive); in assay [3], -136% (inactive); in assay [7], 14.6% (inactive); in assay [8], 11.8% (inactive). For the same compound, in assay [2], the inhibition of aggregation is 3% (inactive). The nuclei count in assay [2] is 101%; in assay [3] it was 199%. In addition, the values for the fluorescence slope in assay [4] and in assay [6] were -0.469 (inactive) and 0.00401 (inactive), respectively. Moreover, the NADPH fluorescence slope in assay [5] is -8.4e-05 (inactive).

As for `O=C(O)C1CC(=O)N(c2ccc(OCc3ccccc3Cl)cc2)C1` (stereo not drawn), the cell count in assay [1] is 339. Further, the inhibition in assay [1] was -2.2% (inactive); in assay [3] it was -95.2% (inactive); in assay [7], 18.4% (inactive); in assay [8] it was 23.2% (inactive). For the same compound, the inhibition of aggregation in assay [2] is 12.7% (inactive). For the same compound, the nuclei count was 97.1% in assay [2] and 94.8% in assay [3]. The fluorescence slope in assay [4] is -0.644 (inactive); in assay [6], 0.0043 (inactive). In addition, in assay [5], the NADPH fluorescence slope was 4e-05 (inactive).

In the case of `COc1ccc(CCN2C(=O)C3C4C=CC(C4)C3C2=O)cc1OC` (stereo not drawn), the cell count in assay [1] was 493. The inhibition in assay [1] was -3.8% (inactive); in assay [3], -4.2% (inactive); in assay [7] it was 10.2% (inactive); in assay [8] it was 12.7% (inactive). Moreover, in assay [2], the inhibition of aggregation is 2.1% (inactive). Moreover, the nuclei count in assay [2] was determined as 105%; in assay [3] it was 99.7%. For the same compound, the fluorescence slope in assay [4] is -0.451 (inactive); in assay [6], 0.00653 (inactive). The NADPH fluorescence slope in assay [5] is -4e-05 (inactive).

In the case of `O=S(=O)(Cc1ccc(Cl)cc1)Nc1ccc2c(c1)OCO2`, the cell count in assay [1] worked out at 291. Besides, the inhibition in assay [1] is -12.5% (inactive); in assay [3] it was -35.3% (inactive); in assay [7], 7.86% (inactive); in assay [8] it was 9.38% (inactive). In addition, the inhibition of aggregation in assay [2] was 10.4% (inactive). For the same compound, the nuclei count worked out at 99.4% in assay [2] and 123% in assay [3]. The fluorescence slope in assay [4] was -0.454 (inactive); in assay [6], 0.00401 (inactive). Besides, in assay [5], the NADPH fluorescence slope is -5.8e-05 (inactive).

On to `Cc1[nH]c2ccccc2c(=O)c1CN(C)Cc1ccccc1`, for which, in assay [1], the cell count stood at 270. Besides, the inhibition is 2.9% (inactive) in assay [1], -124% (inactive) in assay [3], -21% (inactive) in assay [7] and -31.5% (inactive) in assay [8]. Also, the inhibition of aggregation in assay [2] was 13.3% (inactive). Besides, the values for the nuclei count in assay [2] and in assay [3] were 97.7% and 117%, respectively. For the same compound, the figures for the fluorescence slope in assay [4] and in assay [6] were -0.58 (inactive) and 0.00538 (inactive), respectively. Moreover, the NADPH fluorescence slope in assay [5] is 2e-05 (inactive).

On to `CN(C)/C=C(\C#N)c1nc2ccccc2[nH]1`, for which, in assay [1], the cell count came out at 468. Also, the inhibition in assay [1] is 11.9% (inactive); in assay [3] it was -7.3% (inactive); in assay [7], -21.4% (inactive); in assay [8], -44.6% (inactive). Also, the inhibition of aggregation in assay [2] was -17.2% (inactive). Besides, the results for the nuclei count in assay [2] and in assay [3] were 67.1% and 112%, respectively. In addition, the fluorescence slope in assay [4] is -0.532 (inactive); in assay [6], 0.00457 (inactive). Also, the NADPH fluorescence slope in assay [5] is -3.9e-05 (inactive).

Turning to `Nc1nc(-c2ccccc2)cc(C(F)(F)F)n1`, the cell count in assay [1] came out at 457. Also, the inhibition in assay [1] was -7.5% (inactive); in assay [3], -11.2% (inactive); in assay [7], 11% (inactive); in assay [8], 6.96% (inactive). Further, in assay [2], the inhibition of aggregation was 1.3% (inactive). Further, the nuclei count in assay [2] stood at 98.1%; in assay [3], 107%. The fluorescence slope in assay [4] is -0.571 (inactive); in assay [6] it was 0.00753 (inactive). The NADPH fluorescence slope in assay [5] is 1.4e-06 (inactive).

`CCN(c1ccc(OC)cc1)S(=O)(=O)c1ccc2c(c1)CCN2C(=O)CCC(=O)O`: the cell count in assay [1] is 625. Further, the inhibition was 8.3% (inactive) in assay [1], -35.6% (inactive) in assay [3], 14.1% (inactive) in assay [7] and 20.9% (inactive) in assay [8]. The inhibition of aggregation in assay [2] was -38.2% (inactive). The nuclei count in assay [2] was found to be 92.1%; in assay [3] it was 115%. For the same compound, the fluorescence slope in assay [4] was -0.454 (inactive); in assay [6], 0.00631 (inactive). In addition, the NADPH fluorescence slope in assay [5] is 2.3e-05 (inactive).

Turning to `Cc1[nH]nc2c1C1(CCN(C(=O)c3ccccc3)CC1)C(C#N)=C(N)O2`, the cell count in assay [1] was found to be 316. Also, the inhibition in assay [1] was -17% (inactive); in assay [3], 23.5% (inactive); in assay [7] it was 26.8% (inactive); in assay [8] it was 32.8% (inactive). In assay [2], the inhibition of aggregation is 22.6% (inactive). Moreover, the nuclei count is 74.8% in assay [2] and 114% in assay [3]. For the same compound, the fluorescence slope was -0.598 (inactive) in assay [4] and 0.00593 (inactive) in assay [6]. Further, in assay [5], the NADPH fluorescence slope is -2.2e-06 (inactive).
